Assay [1] can be described thus: Anticancer activity against mouse 984NA cells assessed as reduction in cell viability measured after 72 hrs by celltiter-glo assay. Format: functional, cell-based. A digest of the protocol: (§1)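 Cells seeded in duplicate at 10,000 per well in DMEM with 5% FBS and incubated overnight. Compounds were then added as a 10-point dose response. After 72 h, viability was read by CellTiter-Glo luminescence, with the reagent diluted 1:1 in PBS/1% Triton-X. Values were normalized to DMSO-treated cells and IC50 was derived from curve fitting.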
On the technique in general: Cellular ATP, detected with luciferase, serves as a proxy for viable cell number.

For another assay, the system named is NCI-H2107. Briefly: Anticancer activity against human NCI-H2107 cells assessed as reduction in cell viability measured after 72 hrs by celltiter-glo assay. Format: functional, cell-based.
Assay [2] in a line: Anticancer activity against mouse 319N1 cells assessed as reduction in cell viability measured after 72 hrs by celltiter-glo assay. The format is functional, cell-based. The note with it: 319N1, 72 h. A digest of the protocol:
as §1

The next assay has as its system NCI-H128. Briefly: Anticancer activity against human NCI-H128 cells assessed as reduction in cell viability measured after 72 hrs by celltiter-glo assay. The format is functional, cell-based.
The nature of assay [3]: Anticancer activity against mouse 518T2 cells assessed as reduction in cell viability measured after 72 hrs by celltiter-glo assay. The format is functional, cell-based. The settings on record: 518T2, 72 h. A digest of the protocol:
as §1

In another assay the test system is 518T2. Nature of the assay: Binding affinity to beta-tubulin in mouse 518T2 cells at 0.1 to 50 uM measured after 1.5 hrs using Alexa Fluor 532 dye by copper-mediated click reaction based SDS PAGE analysis. Format: cell-based. The settings on record: dose microM 0.1-50, time 1.5 hrs. A digest of the protocol: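 Competition assay in 518T2 cells (1 million per well, DMEM with 5% FBS). Test analogs in DMSO were dispensed first at 100 nM to 50 μM and the cells plated onto them. The next day, alkyne probe (5 μM) was added for 1.5 h at 37 °C. Lysis was in 1% SDS HEPES buffer, followed by a click reaction with fluorescent azide, SDS-PAGE, and EC50 from displacement of the p50 band.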

A further assay relates to NCI-H889. Nature of the assay: Anticancer activity against human NCI-H889 cells assessed as reduction in cell viability measured after 72 hrs by celltiter-glo assay. Format: functional, cell-based.

Molecules are shown by their SMILES. pIC50: −log10 of the molar value. Calls of active or inactive are those of the source. No cut-off for these calls is given here.

One compound from ChEMBL document CHEMBL4699638, “A Multipronged Approach Establishes Covalent Modification of β-Tubulin as the Mode of Action of Benzamide Anti-cancer Toxins” (J Med Chem, 2020) can be followed below.

On to `O=C(c1ccc(Cl)c([N+](=O)[O-])c1)N1CCN(c2ccccc2)CC1`, for which the negative-log IC50 (pIC50) in assay [1], in assay [2] and in assay [3] was 5.49 each time. In addition, the result in the assay with NCI-H2107, in the assay with NCI-H128 and in the assay on NCI-H889 was Active. Besides, in the assay with 518T2, the “beta-tubulin binding (probe competition, active/inactive)” value was “Active”.

A word on the pIC50: it is the negative decadic logarithm of the IC50, by convention in mol/L.
